Experimental data of several laboratories.
Each line is one published result; the experiments were not run side by side.
ABL1 F317L phosphorylated: Tyrosine-protein kinase ABL1, phosphorylated (ABL1, Homo sapiens, UniProt P00519, F317L)
ABL1 T315I phosphorylated: Tyrosine-protein kinase ABL1, phosphorylated (ABL1, Homo sapiens, UniProt P00519, T315I)
ABL1 M351T phosphorylated: Tyrosine-protein kinase ABL1, phosphorylated (ABL1, Homo sapiens, UniProt P00519, M351T)
ABL1 Q252H phosphorylated: Tyrosine-protein kinase ABL1, phosphorylated (ABL1, Homo sapiens, UniProt P00519, Q252H)
ABL1 F317L non-phosphorylated: Tyrosine-protein kinase ABL1, non-phosphorylated (ABL1, Homo sapiens, UniProt P00519, F317L)
ABL1 T315I: Tyrosine-protein kinase ABL1 (ABL1, Homo sapiens, UniProt P00519, T315I)
ABL1 E255K phosphorylated: Tyrosine-protein kinase ABL1, phosphorylated (ABL1, Homo sapiens, UniProt P00519, E255K)
ABL1 F317L: Tyrosine-protein kinase ABL1 (ABL1, Homo sapiens, UniProt P00519, F317L)
ABL1: Tyrosine-protein kinase ABL1 (ABL1, Homo sapiens, UniProt P00519)

Nc1cnc(N2CCc3cc(S(=O)(=O)Nc4c(F)cc(Cl)cc4F)cc(N4CCCC4=O)c32)nc1 — remaining binding (ABL1 F317L phosphorylated; cell-free assay; competition with immobilised ligand; 1 µM): 78%
COc1cc(-c2cc(-c3ccc(N4CCNCC4)cc3)cnc2N)cc(OC)c1OC — inhibition (Tyrosine-protein kinase ABL1 (ABL1, Homo sapiens, UniProt P00519, E255K); enzyme activity; inhibitor; 0.1 µM): 74%
COc1cnc(Nc2cccc(S(N)(=O)=O)c2)nc1N1CCN(c2ccccc2)CC1 — remaining binding (ABL1 T315I phosphorylated; binding; competition with immobilised ligand; 1 µM): 88%
O=C(c1ccc(Nc2ncc(Cl)c(-c3cc4ccccc4s3)n2)cc1)N1CCC(N2CCCC2)CC1 — remaining binding (ABL1 M351T phosphorylated; binding; competition with immobilised ligand; 1 µM): 12%
O=S(=O)(NC1CCC(c2cc(F)ccc2F)(S(=O)(=O)c2ccc(Cl)cc2)CC1)C(F)(F)F (centres unmarked) — remaining binding (Tyrosine-protein kinase ABL1, non-phosphorylated (ABL1, Homo sapiens, UniProt P00519, H396P); cell-free assay; competition with immobilised ligand; 1 µM): 100%
C=CC(=O)N1CCC(C(=O)NCC(=O)N2CCN(c3nc(-c4cnc(N)nc4C(F)F)nc(N4CCOCC4)n3)CC2)CC1 — remaining binding (ABL1 F317L phosphorylated; binding; competition with immobilised ligand; 1 µM): 100%
O=C(N1CCS(=O)(=O)CC1)N1C[C@H](c2ccc(OC(F)(F)F)cc2)C[C@H](c2nc(C3CC3)no2)C1 — remaining binding (Tyrosine-protein kinase ABL1, non-phosphorylated (ABL1, Homo sapiens, UniProt P00519, T315I); cell-free assay; competition with immobilised ligand; 1 µM): 92%
O=C(NCCCN1CCOCC1)c1ccc(Nc2nccc(-c3cc4ccccc4s3)n2)cc1 — remaining binding (ABL1 Q252H phosphorylated; binding; competition with immobilised ligand; 1 µM): 58%
COc1ncc2cc3ccccc3nc2c1C#N — remaining binding (Tyrosine-protein kinase ABL1, phosphorylated (ABL1, Homo sapiens, UniProt P00519, H396P); cell-free assay; competition with immobilised ligand; 5 µM): 97%
COc1cnc(Nc2cccc(S(N)(=O)=O)c2)nc1N1CCN(c2ccccc2)C(=O)C1 — remaining binding (ABL1 F317L non-phosphorylated; binding; competition with immobilised ligand; 1 µM): 90%
Cc1cnc(NC2CCOCC2)nc1-n1cnc(C(=O)NC(CN)c2cc(F)cc(Cl)c2)c1 (centres unmarked) — remaining activity (ABL1 T315I; enzyme activity; inhibitor; radiometric; 1 µM): 115%
CN(C)C(=O)Cn1cc(-c2nc(C3(c4ccc(-c5cnc(N)nc5)cc4)CC3)no2)cn1 — remaining binding (ABL1 F317L non-phosphorylated; cell-free assay; competition with immobilised ligand; 1 µM): 55%
Nc1ncc2c(n1)-c1c([nH]c3ccc(C#CC4CC4)cc13)CCCC2 — remaining binding (ABL1 E255K phosphorylated; binding; competition with immobilised ligand; 1 µM): 100%
O=C(O)[C@@H]1[C@@H](Cn2nnc3ccccc3c2=O)CC[C@H]1C(=O)c1ccc(OCCC2CCOCC2)cc1 — remaining binding (ABL1 E255K phosphorylated; binding; competition with immobilised ligand; 1 µM): 84%
N[C@@H]1CCN(c2nccc(-c3cnn4ncccc34)n2)C1 — remaining binding (ABL1 F317L; binding; 1 µM): 100%
Nc1ncnc2occ(-c3ccc(NC(=O)Nc4cc(C(F)(F)F)ccc4F)cc3)c12 — remaining signal (Tyrosine-protein kinase ABL1, phosphorylated (ABL1, Homo sapiens, UniProt P00519); cell-free assay; inhibitor; 20 µM): 0.1%
CN(c1nccc(-c2cnn3ncccc23)n1)C1CC1 — remaining binding (ABL1 F317L; binding; 1 µM): 100%
O=C(NCCCN1CCOCC1)c1ccc(Nc2ncc(Cl)c(-c3ccc(Cl)s3)n2)cc1 — remaining binding (ABL1 Q252H phosphorylated; binding; competition with immobilised ligand; 1 µM): 29%
Cc1cc(NC(=O)c2cccc3cc(-c4cccc5[nH]nc(N)c45)ccc23)ccc1F — activity vs control (Tyrosine-protein kinase ABL1 (ABL1, Homo sapiens, UniProt P00519, Q252H); enzyme activity; inhibitor; 0.1 µM): 88%
Cc1nccc(COC(=O)N2C[C@@H]3[C@@H](CNC(=O)c4ccc5[nH]nnc5c4)[C@@H]3C2)n1 — remaining binding (ABL1 M351T phosphorylated; cell-free assay; competition with immobilised ligand; 1 µM): 95%
COc1cc2ncnc(Nc3ccc(Oc4ccccc4)c(C)c3C)c2cc1OC — inhibition (ABL1 T315I; enzyme activity; inhibitor; 1 µM): 8%
CCN1CCN(Cc2ccc(C(=O)Nc3ccc(C)c(Oc4ccc5c(c4)CC(=O)N5)c3)cc2C(F)(F)F)CC1 — remaining binding (ABL1 Q252H phosphorylated; binding; competition with immobilised ligand; 1 µM): 49%
CCCOc1ccc(OC)c(F)c1C(=O)c1ccc(C(=O)N[C@@H]2CNC[C@H]2NC(=O)c2ccc3[nH]ncc3c2)cc1 — remaining activity (Tyrosine-protein kinase ABL1 (ABL1, Homo sapiens, UniProt P00519, H396P); enzyme activity; inhibitor; 10 µM): 107%
CO[C@@H](C)c1c(Nc2ccc([C@H](N(C)C(=O)C3CCS(=O)(=O)CC3)C(F)(F)F)cc2)cnc2cc(Cl)nn12 — remaining binding (Tyrosine-protein kinase ABL1, phosphorylated (ABL1, Homo sapiens, UniProt P00519, F317I); binding; 1 µM): 100%
O=C1Nc2ccc(Cl)cc2C1=Cc1cc(Cl)c(O)c(Cl)c1 — remaining signal (ABL1; cell-free assay; 0.5 µM): 84%
CC(=O)c1c(NS(C)(=O)=O)c2cc(-c3ccc(Cl)cc3)c(-c3ccc(Cl)cc3Cl)nc2n(C)c1=O — remaining binding (ABL1 T315I phosphorylated; cell-free assay; competition with immobilised ligand; 1 µM): 93%
c1nc2c(Nc3ccc4c(c3)OCCO4)nc(Nc3ccc4c(c3)OCCO4)nc2[nH]1 — activity vs control (Tyrosine-protein kinase ABL1, non-phosphorylated (ABL1, Homo sapiens, UniProt P00519); enzyme activity; inhibitor; 10 µM): 2.1%
O=C(c1ccc(Nc2nccc(-c3cc4ccccc4s3)n2)cc1)N1CCC(N2CCCC2)CC1 — remaining binding (ABL1 T315I phosphorylated; binding; competition with immobilised ligand; 1 µM): 14%
O=C(NCC1CCOCC1)c1n[nH]cc1NC(=O)c1c(F)cccc1F — remaining binding (Tyrosine-protein kinase ABL1, non-phosphorylated (ABL1, Homo sapiens, UniProt P00519, Q252H); binding; competition with immobilised ligand; 1 µM): 82%
C[C@@H]1CCN(C(=O)CC#N)C[C@@H]1N(C)c1ncnc2[nH]ccc12 — remaining signal (ABL1; cell-free assay; inhibitor; 0.5 µM): 101%
C[C@@H](c1ccc(-n2cnc3c(N)ncnc32)cc1)N1CCc2nn(C)c(Cc3ccccc3)c2C1=O — remaining binding (ABL1 F317L non-phosphorylated; binding; competition with immobilised ligand; 0.1 µM): 16%
Cc1ccc(NC(=O)c2ccc(C)c(C(F)(F)F)c2)cc1C#Cc1nn(C2CCC(O)CC2)c2ncnc(N)c12 (centres unmarked) — remaining signal (Tyrosine-protein kinase ABL1 (ABL1, Homo sapiens, UniProt P00519, Y253F); cell-free assay; 10 µM): 0%
COc1cc2ncnc(Nc3ccc(Oc4ccccc4)cc3C)c2cc1OC — inhibition (ABL1; enzyme activity; inhibitor; 1 µM): 13%
COc1ccc(COc2ccc(Cc3cnc(N)nc3N)cc2OC)cc1 — remaining signal (ABL1; cell-free assay; 0.5 µM): 102%
c1cncc(-c2cccc(Nc3nccc(NC4CCCCC4)n3)c2)c1 — remaining binding (ABL1 E255K phosphorylated; binding; competition with immobilised ligand; 10 µM): 14%
